The values below come from ChEMBL document CHEMBL4033790, “Design and Synthesis of Novel Deuterated Ligands Functionally Selective for the γ-Aminobutyric Acid Type A Receptor (GABAAR) α6 Subtype with Improved Metabolic Stability and Enhanced Bioavailability” (J Med Chem, 2018).

The nature of data set [1]: Drug metabolism in mouse liver microsomes assessed as CYP450 mediated-O-demethylated 2-(6-hydroxypyridin-3-yl)-7-methoxy-2H-pyrazolo[4,3-c]quinolin-3(5H)-one metabolite formation after 60 mins by LC-MS analysis. The conditions noted are these: 1 h. The format is ADME. Summed up: (§1)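 The 60-min samples from the human or mouse liver microsome incubations (10 µM compound, 0.5 mg/mL protein, NADPH regenerating system, 37 °C, pH 7.4) were run on LC-MS in SIM mode with dual ESI/APCI ionization. The method was calibrated to each component's retention time and mass, and the peak intensities of the parent and O-demethylated metabolites were measured.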
Background: Liver microsomes are vesicles of endoplasmic reticulum, rich in cytochrome P450 enzymes.

The nature of data set [2]: Drug metabolism in mouse liver microsomes assessed as CYP450 mediated-O-demethylated 7-hydroxy-2-(6-hydroxypyridin-3-yl)-2H-pyrazolo[4,3-c]quinolin-3(5H)-one metabolite formation after 60 mins by LC-MS analysis. In kind it is ADME. The conditions noted are these: 1 h. Summed up: as §1
A short description of data set [3]: Drug metabolism in human liver microsomes assessed as CYP450 mediated-O-demethylated 7-hydroxy-2-(6-hydroxypyridin-3-yl)-2H-pyrazolo[4,3-c]quinolin-3(5H)-one metabolite formation after 60 mins by LC-MS analysis. The format is ADME. The conditions noted are these: 1 h. Summed up:
as §1

Data set [4] in a line: Drug metabolism in human liver microsomes assessed as CYP450 mediated-O-demethylated 7-hydroxy-2-[6-(trideuteriomethoxy)-3-pyridyl]-5H-pyrazolo[4,3-c]quinolin-3-one metabolite formation after 60 mins by LC-MS analysis. The format is ADME. Particulars: 1 h; call rule not given here. Summed up:
as §1

The nature of data set [5]: Metabolic stability in human liver microsomes assessed as parent compound remaining at 10 uM after 60 mins by LC-MS analysis. The format is ADME, microsome. The conditions noted are these: read-out: Stability. In short, it runs like this:
(§2)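 The 60 min samples of the microsomal incubation (10 μM compound, human or mouse liver microsomes at 0.5 mg/mL, NADPH regenerating system, 37 °C) were analysed by LC-MS. Detection used SIM mode with dual ESI/APCI ionization, calibrated to the retention times and masses of the parent and its O-demethylated metabolites. Peak intensities were measured.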

Data set [6] addresses Voltage-gated inwardly rectifying potassium channel KCNH2 (Homo sapiens, UniProt Q12809). The experiment in a line: Displacement of [3H]-dofetilide from human ERG expressed in HEK cell membranes at >10 uM after 60 to 90 mins by scintillation counting. For orientation: Loss of bound radioactivity is the signal in a displacement assay; it reports binding, not function.
For data set [7], the system named is Mus musculus. As to the kind of experiment: Neurotoxicity in Swiss Webster mouse assessed as induction of motor impairment at 40 mg/kg administered via oral gavage measured after 10 to 60 mins by rotarod method. The conditions noted are these: in vivo. The format is toxicity, organism-based. In short, it runs like this:
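Female mice were given a single oral gavage dose of 40 mg/kg, either in 50% PBS/40% propylene glycol/10% DMSO or, for poorly soluble compounds, in 2% polyethylene glycol plus 2.5% hydroxymethyl cellulose. Rotarod performance was tested 10, 30 and 60 min after dosing, with diazepam 5 mg/kg as positive control.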

The nature of data set [8]: Metabolic stability in mouse liver microsomes assessed as parent compound remaining at 10 uM after 60 mins by LC-MS analysis. In kind it is ADME, microsome. Particulars: read-out: Stability. In short, it runs like this: as §2
Data set [9] in a line: Drug metabolism in human liver microsomes assessed as CYP450 mediated-O-demethylated 2-(6-hydroxypyridin-3-yl)-7-methoxy-2H-pyrazolo[4,3-c]quinolin-3(5H)-one metabolite formation after 60 mins by LC-MS analysis. The format is ADME. The conditions noted are these: 1 h. Summed up: as §1
Data set [10] can be described thus: Drug metabolism in mouse liver microsomes assessed as CYP450 mediated-O-demethylated 7-hydroxy-2-[6-(trideuteriomethoxy)-3-pyridyl]-5H-pyrazolo[4,3-c]quinolin-3-one metabolite formation after 60 mins by LC-MS analysis. In kind it is ADME. The conditions noted are these: 1 h. In short, it runs like this:
as §1

Data set [11] deals with HepG2. As to the kind of experiment: Cytotoxicity against human HepG2 cells assessed as reduction in cell viability up to 400 uM after 48 hrs by CellTiter-Glo assay. The format is cell-based. The conditions noted are these: hepg2, 48 h. Summed up:
(§3)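 HEK293T and HepG2 cells grown in high-glucose DMEM with non-essential amino acids, 10 mM HEPES, penicillin/streptomycin and 10% heat-inactivated FBS. Cells were harvested with trypsin and plated; compound was pin-transferred 3 h later. Incubation was 48 h, then CellTiter-Glo luminescence was read. Controls were DMSO (negative) and a cytotoxic aminoketone (positive). Quadruplicates, three independent runs, normalized to controls, nonlinear regression.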

In data set [12] the test system is Liver. The experiment in a line: Half life in mouse liver microsomes at 10 uM by LC-MS/MS analysis. In kind it is ADME, microsome. In short, it runs like this: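 Compound at 10 μM final was preincubated 5 min at 37 °C with NADPH regenerating system in phosphate buffer, pH 7.4. Human or mouse liver microsomes (0.5 mg/mL protein) were added to start the reaction. Samples were taken at 0 (no microsomes) and 10–60 min and measured by LC-MS/MS against an internal standard. Half-life = 0.693/k, with k the slope of ln peak-area ratio versus time. Three experiments, each in duplicate.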

Data set [13] deals with HEK-293T. The experiment in a line: Cytotoxicity against HEK293T cells assessed as reduction in cell viability up to 400 uM after 48 hrs by CellTiter-Glo assay. The conditions noted are these: human. The format is cell-based. In short, it runs like this:
as §3
A general note: In ATP-based viability assays light output follows the ATP content of the culture.

The nature of data set [14]: Drug metabolism in mouse liver microsomes assessed as CYP450 mediated-O-demethylated 8-chloro-2-(3-hydroxyphenyl)-2H-pyrazolo[4,3-c]quinolin-3(5H)-one metabolite formation after 60 mins by LC-MS analysis. The format is ADME. Particulars: 1 h. In short, it runs like this: as §1
The nature of data set [15]: Drug metabolism in human liver microsomes assessed as CYP450 mediated-O-demethylated 8-chloro-2-(3-hydroxyphenyl)-2H-pyrazolo[4,3-c]quinolin-3(5H)-one metabolite formation after 60 mins by LC-MS analysis. The format is ADME. Particulars: 1 h. In short, it runs like this: as §1
In data set [16] the test system is Mus musculus. As to the kind of experiment: Neurotoxicity in Swiss Webster mouse assessed as induction of motor impairment at 5 mg/kg administered via oral gavage measured after 10 to 60 mins by rotarod method. The format is toxicity, organism-based. Particulars: in vivo. In short, it runs like this:
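Female Swiss Webster mice were given diazepam 5 mg/kg by oral gavage as the positive control. Rotarod performance was tested 10, 30 and 60 min after dosing.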

Voltage-gated inwardly rectifying potassium channel KCNH2, sequence (Q12809 whole entry): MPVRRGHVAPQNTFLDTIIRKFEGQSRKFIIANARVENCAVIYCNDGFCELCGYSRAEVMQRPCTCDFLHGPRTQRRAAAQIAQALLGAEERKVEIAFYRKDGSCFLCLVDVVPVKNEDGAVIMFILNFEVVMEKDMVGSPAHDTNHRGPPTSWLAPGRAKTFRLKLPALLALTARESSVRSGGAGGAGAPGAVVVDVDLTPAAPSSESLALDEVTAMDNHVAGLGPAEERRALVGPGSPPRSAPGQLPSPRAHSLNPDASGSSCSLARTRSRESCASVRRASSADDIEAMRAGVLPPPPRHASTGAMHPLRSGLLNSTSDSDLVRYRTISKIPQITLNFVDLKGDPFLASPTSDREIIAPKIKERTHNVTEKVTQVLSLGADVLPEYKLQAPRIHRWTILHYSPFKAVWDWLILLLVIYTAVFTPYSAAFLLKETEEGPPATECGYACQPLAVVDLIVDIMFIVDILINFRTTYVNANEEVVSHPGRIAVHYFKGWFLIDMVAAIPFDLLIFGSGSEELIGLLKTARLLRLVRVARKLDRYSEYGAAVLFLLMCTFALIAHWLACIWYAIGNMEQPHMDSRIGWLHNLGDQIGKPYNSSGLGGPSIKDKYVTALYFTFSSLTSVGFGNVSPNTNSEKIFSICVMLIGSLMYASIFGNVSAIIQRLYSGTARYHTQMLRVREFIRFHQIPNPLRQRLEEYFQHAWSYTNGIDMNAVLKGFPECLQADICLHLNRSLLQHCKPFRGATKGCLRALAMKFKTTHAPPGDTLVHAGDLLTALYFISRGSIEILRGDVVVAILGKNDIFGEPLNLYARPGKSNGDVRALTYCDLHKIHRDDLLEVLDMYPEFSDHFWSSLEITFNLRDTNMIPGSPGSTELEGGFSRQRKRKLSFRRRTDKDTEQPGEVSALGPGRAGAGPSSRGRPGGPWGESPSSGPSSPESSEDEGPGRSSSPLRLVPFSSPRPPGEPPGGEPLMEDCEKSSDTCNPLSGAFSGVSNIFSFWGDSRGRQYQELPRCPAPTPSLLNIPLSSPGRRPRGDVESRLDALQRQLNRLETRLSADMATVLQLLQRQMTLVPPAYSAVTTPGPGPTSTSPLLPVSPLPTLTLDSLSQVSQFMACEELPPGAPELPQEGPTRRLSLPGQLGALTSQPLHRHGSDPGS

Consider `[2H]C([2H])([2H])Oc1ccc(-n2nc3c4ccc(OC)cc4[nH]cc-3c2=O)cn1`, for which the Drug metabolism result in data set [1], in data set [2], in [3], in data set [4], in data set [9] and in data set [10] was “Metabolite_Detected” in each case. Also, the remaining at 1 h, 10 µM is 92.6% in data set [5] and 92.4% in data set [8]. Moreover, in data set [6], the “inhibition (INH)” value is “Not Active”. Further, in data set [7], the Activity result is “Non-Toxic”.
Regarding `[2H]C([2H])([2H])Oc1cccc(-n2nc3c4cc(Cl)ccc4[nH]cc-3c2=O)c1`, the Activity result in data set [11], in data set [13] and in data set [7] was “Non-Toxic” each time. The compound further yielded a t1/2 in [12] of 2.8 h. For the same compound, the results for the remaining at 1 h, 10 µM in data set [5] and in data set [8] were 93% and 76.6%, respectively. In [6], the “inhibition (INH)” value was “Not Active”. Also, the Drug metabolism result in data set [14] and in [15] was “Metabolite_Detected” throughout.
`CN1C(=O)CN=C(c2ccccc2)c2cc(Cl)ccc21` [DIAZEPAM]: the Activity entry in data set [16] is “Toxic”.
